Data reported in ChEMBL document CHEMBL4251593, “Nontoxic combretafuranone analogues with high in vitro antibacterial activity” (Eur J Med Chem, 2018).
Converted amounts (≈) assume the structure as drawn. The source made the active and inactive calls. No cut-off for these calls is given here.

How the values were obtained:
Candida albicans [1] = test: Antifungal activity against Candida albicans ATCC 90028 up to 1 mM after 24 to 48 hrs by microdilution assay; format: functional, organism-based
Procedure, shortened: (§1)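 Fungal microdilution following modified CLSI M27-A3/M38-A2, in RPMI 1640 with L-glutamine and 0.165 M MOPS at pH 7.0, with DMSO no more than 2% final. Compounds were 2-fold serially diluted from 2000 to 0.488 µmol/l. The inoculum was 5×10^3 cfu/ml. Incubation was at 35 °C, read visually at 24/48 h (T. mentagrophytes at 72/120 h). MIC was IC80 for yeasts and IC50 for filamentous fungi, determined twice in duplicate.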

Pichia kudriavzevii [2] = test: Antifungal activity against Candida krusei E28 clinical isolate up to 1 mM after 24 to 48 hrs by microdilution assay; format: functional, organism-based; procedure, shortened: as §1
Pseudomonas aeruginosa [3] = test: Antibacterial activity against Pseudomonas aeruginosa ATCC 9027 after 48 hrs by microdilution assay; format: functional; conditions: ATCC 9027, 48 h
Procedure, shortened: (§2)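 Broth microdilution in Mueller-Hinton medium buffered to pH 7.4 (±0.2), with DMSO as diluent at no more than 2% final. Compounds were tested as 2-fold serial dilutions from 2000 to 0.488 µmol/l. The inoculum was 0.5 McFarland (1.5×10^8 cfu/ml). Plates were held at 37 °C and read visually at 24 and 48 h. MIC was taken as 95% growth inhibition versus control, determined twice in duplicate.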

TERT-RPE1 [4] = test: Induction of apoptosis in human RPE1 cells assessed as caspase 3/7 activity after 24 hrs by caspase-glo luminescent assay; format: cell-based; conditions: RPE-1, 24 h
Procedure, shortened: (§3)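 Cells were seeded at 500 per well in their growth media and exposed to 12 concentrations from 40 µM to 1 nM, delivered from DMSO, in triplicate. After 24 h, caspase-3/7 activity was read by Caspase-Glo luminescence. Data were normalized and ED50 was fitted by variable-slope nonlinear regression.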

Klebsiella pneumoniae [5] = test: Antibacterial activity against Klebsiella pneumoniae HK11750/08 clinical isolate after 48 hrs by microdilution assay; format: functional; conditions: HK11750/08, 48 h
[6] = test system: Trichophyton mentagrophytes; test: Antifungal activity against Trichophyton mentagrophytes 445 up to 1 mM after 72 to 120 hrs by microdilution assay; format: functional, organism-based; procedure, shortened: as §1
HepG2 [7] = test: Cytotoxicity against human HepG2 cells assessed as reduction in cell viability after 48 hrs by ATPlite-based luminescent assay; conditions: HepG2, 48 h
Procedure, shortened: (§4)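 Cells were grown […] with 10% FBS, glutamax, NEAA and pen/strep at 37 °C, 5% CO2. Media were DMEM for RPE-1, HepG2 and BJ (BJ plus 10 ng/ml bFGF), F-12K for PC3, and IMDM for K562/HL-60. Cells were seeded at 500 per well and dosed from DMSO at 12 concentrations, 40 µM to 1 nM, in triplicate. After 48 h, intracellular ATP was read by luminescence. ED50 was obtained by variable-slope nonlinear regression.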

Staphylococcus aureus [8] = test: Antibacterial activity against Staphylococcus aureus ATCC 6538 after 24 hrs by microdilution assay; format: functional; conditions: ATCC 6538, 24 h
Staphylococcus aureus [9] = test: Antibacterial activity against Staphylococcus aureus ATCC 6538 after 48 hrs by microdilution assay; format: functional; conditions: ATCC 6538, 48 h
Klebsiella pneumoniae [10] = test: Antibacterial activity against Klebsiella pneumoniae HK14368/08 clinical isolate after 24 hrs by microdilution assay; format: functional; conditions: HK14368/08, 24 h
Staphylococcus aureus [11] = test: Antibacterial activity against methicillin-resistant Staphylococcus aureus HK5996/08 clinical isolate after 24 hrs by microdilution assay; format: functional; conditions: HK5996/08, 24 h
PC-3 [12] = test: Induction of apoptosis in human PC3 cells assessed as caspase 3/7 activity after 24 hrs by caspase-glo luminescent assay; format: cell-based; conditions: PC-3, 24 h; procedure, shortened: as §3
Aspergillus fumigatus = test: Antifungal activity against Aspergillus fumigatus 231 up to 1 mM after 24 to 48 hrs by microdilution assay; format: functional, organism-based; procedure, shortened: as §1
MCF7 = test: Cytotoxicity against human MCF7 cells assessed as reduction in cell viability after 48 hrs by ATPlite-based luminescent assay; conditions: MCF7, 48 h
Klebsiella pneumoniae [13] = test: Antibacterial activity against Klebsiella pneumoniae HK14368/08 clinical isolate after 48 hrs by microdilution assay; format: functional; conditions: HK14368/08, 48 h
Enterococcus sp. [14] = test: Antibacterial activity against Enterococcus sp. HK14365/08 clinical isolate after 24 hrs by microdilution assay; format: functional; conditions: HK14365/08, 24 h
TERT-RPE1 [15] = test: Cytotoxicity against human RPE1 cells assessed as reduction in cell viability after 48 hrs by ATPlite-based luminescent assay; conditions: RPE-1, 48 h; procedure, shortened: as §4
Staphylococcus aureus [16] = test: Antibacterial activity against methicillin-resistant Staphylococcus aureus HK5996/08 clinical isolate after 48 hrs by microdilution assay; format: functional; conditions: HK5996/08, 48 h
HL-60 [17] = test: Cytotoxicity against human HL60 cells assessed as reduction in cell viability after 48 hrs by ATPlite-based luminescent assay; conditions: HL-60, 48 h; procedure, shortened: as §4
HepG2 [18] = test: Induction of apoptosis in human HepG2 cells assessed as caspase 3/7 activity after 24 hrs by caspase-glo luminescent assay; format: cell-based; conditions: HepG2, 24 h; procedure, shortened: as §3
Escherichia coli [19] = test: Antibacterial activity against Escherichia coli ATCC 8739 after 48 hrs by microdilution assay; format: functional; conditions: ATCC 8739, 48 h; procedure, shortened: as §2
PC-3 [20] = test: Cytotoxicity against human PC3 cells assessed as reduction in cell viability after 48 hrs by ATPlite-based luminescent assay; conditions: PC-3, 48 h; procedure, shortened: as §4
Candida tropicalis = test: Antifungal activity against Candida tropicalis 156 clinical isolate up to 1 mM after 24 to 48 hrs by microdilution assay; format: functional, organism-based; procedure, shortened: as §1
BJ = test: Cytotoxicity against human BJ cells assessed as reduction in cell viability after 48 hrs by ATPlite-based luminescent assay; procedure, shortened: as §4
Pichia kudriavzevii [21] = test: Antifungal activity against Candida krusei ATCC 6258 up to 1 mM after 24 to 48 hrs by microdilution assay; format: functional, organism-based; procedure, shortened: as §1
Escherichia coli [22] = test: Antibacterial activity against Escherichia coli ATCC 8739 after 24 hrs by microdilution assay; format: functional; conditions: ATCC 8739, 24 h; procedure, shortened: as §2
Candida parapsilosis = test: Antifungal activity against Candida parapsilosis ATCC 22019 up to 1 mM after 24 to 48 hrs by microdilution assay; format: functional, organism-based; procedure, shortened: as §1
K562 [23] = test: Cytotoxicity against human K562 cells assessed as reduction in cell viability after 48 hrs by ATPlite-based luminescent assay; conditions: K562, 48 h; procedure, shortened: as §4
[24] = test system: Staphylococcus epidermidis; test: Antibacterial activity against Staphylococcus epidermidis HK6966/08 clinical isolate after 48 hrs by microdilution assay; format: functional; conditions: HK6966/08, 48 h
Pseudomonas aeruginosa [25] = test: Antibacterial activity against Pseudomonas aeruginosa ATCC 9027 after 24 hrs by microdilution assay; format: functional; conditions: ATCC 9027, 24 h; procedure, shortened: as §2
Nakaseomyces glabratus = test: Antifungal activity against Candida glabrata 20/I clinical isolate up to 1 mM after 24 to 48 hrs by microdilution assay; format: functional, organism-based; procedure, shortened: as §1
K562 [26] = test: Induction of apoptosis in human K562 cells assessed as caspase 3/7 activity after 24 hrs by caspase-glo luminescent assay; format: cell-based; conditions: K562, 24 h; procedure, shortened: as §3
HL-60 [27] = test: Induction of apoptosis in human HL60 cells assessed as caspase 3/7 activity after 24 hrs by caspase-glo luminescent assay; format: cell-based; conditions: HL-60, 24 h; procedure, shortened: as §3
[28] = test system: Staphylococcus epidermidis; test: Antibacterial activity against Staphylococcus epidermidis HK6966/08 clinical isolate after 24 hrs by microdilution assay; format: functional; conditions: HK6966/08, 24 h
Candida albicans [29] = test: Antifungal activity against Candida albicans ATCC 44859 up to 1 mM after 24 to 48 hrs by microdilution assay; format: functional, organism-based; procedure, shortened: as §1
Clavispora lusitaniae = test: Antifungal activity against Candida lusitaniae 2446/I clinical isolate up to 1 mM after 24 to 48 hrs by microdilution assay; format: functional, organism-based; procedure, shortened: as §1
Enterococcus sp. [30] = test: Antibacterial activity against Enterococcus sp. HK14365/08 clinical isolate after 48 hrs by microdilution assay; format: functional; conditions: HK14365/08, 48 h
Lichtheimia corymbifera = test: Antifungal activity against Absidia corymbifera 272 up to 1 mM after 24 to 48 hrs by microdilution assay; format: functional, organism-based; procedure, shortened: as §1
Trichosporon asahii = test: Antifungal activity against Trichosporon asahii 1188 clinical isolate up to 1 mM after 24 to 48 hrs by microdilution assay; format: functional, organism-based; procedure, shortened: as §1
Klebsiella pneumoniae [31] = test: Antibacterial activity against Klebsiella pneumoniae HK11750/08 clinical isolate after 24 hrs by microdilution assay; format: functional; conditions: HK11750/08, 24 h

SMILES | Activity (Candida albicans [1]) | Activity (Pichia kudriavzevii [2]) | MIC95 (Pseudomonas aeruginosa [3]) | IC50 (TERT-RPE1 [4]) | MIC95 (Klebsiella pneumoniae [5]) | Activity [6] | IC50 (HepG2 [7]) | MIC95 (Staphylococcus aureus [8]) | MIC95 (Staphylococcus aureus [9]) | MIC95 (Klebsiella pneumoniae [10]) | MIC95 (Staphylococcus aureus [11]) | IC50 (PC-3 [12]) | Activity (Aspergillus fumigatus) | IC50 (MCF7) | MIC95 (Klebsiella pneumoniae [13]) | MIC95 (Enterococcus sp. [14]) | IC50 (TERT-RPE1 [15]) | MIC95 (Staphylococcus aureus [16]) | IC50 (HL-60 [17]) | IC50 (HepG2 [18]) | also measured
Cc1ccc(C2=C(c3ccc(Br)cc3)C(=O)OC2(CO)CO)cc1 | inactive | inactive | > 500 µM | > 40 µM | > 500 µM | inactive | > 40 µM | 0.98 µM (≈ 0.381 µg/mL) | 3.9 µM (≈ 1.52 µg/mL) | > 500 µM | 250 µM (≈ 97.3 µg/mL) | > 40 µM | inactive | > 40 µM | > 500 µM | 500 µM (≈ 195 µg/mL) | > 40 µM | 500 µM (≈ 195 µg/mL) | > 40 µM | > 40 µM | MIC95 (Escherichia coli [19]): > 500 µM; IC50 (PC-3 [20]): > 40 µM; Activity (Candida tropicalis): inactive; IC50 (BJ): > 40 µM; Activity (Pichia kudriavzevii [21]): inactive; MIC95 (Escherichia coli [22]): > 500 µM; Activity (Candida parapsilosis): inactive; IC50 (K562 [23]): > 40 µM; MIC95 [24]: 500 µM (≈ 195 µg/mL); MIC95 (Pseudomonas aeruginosa [25]): > 500 µM; Activity (Nakaseomyces glabratus): inactive; IC50 (K562 [26]): > 40 µM; IC50 (HL-60 [27]): > 40 µM; MIC95 [28]: 62.5 µM (≈ 24.3 µg/mL); Activity (Candida albicans [29]): inactive; Activity (Clavispora lusitaniae): inactive; MIC95 (Enterococcus sp. [30]): > 500 µM; Activity (Lichtheimia corymbifera): inactive; Activity (Trichosporon asahii): inactive; MIC95 (Klebsiella pneumoniae [31]): > 500 µM
O=C1OC(CO)(CO)C(c2ccc(Br)cc2)=C1c1cccc(Cl)c1Cl | inactive | inactive | > 500 µM | > 40 µM | > 500 µM | inactive | > 40 µM | 15.6 µM (≈ 6.94 µg/mL) | 31.2 µM (≈ 13.9 µg/mL) | > 500 µM | > 500 µM | > 40 µM | inactive | > 40 µM | > 500 µM | > 500 µM | > 40 µM | > 500 µM | > 40 µM | > 40 µM | MIC95 (Escherichia coli [19]): > 500 µM; IC50 (PC-3 [20]): > 40 µM; Activity (Candida tropicalis): inactive; IC50 (BJ): > 40 µM; Activity (Pichia kudriavzevii [21]): inactive; MIC95 (Escherichia coli [22]): > 500 µM; Activity (Candida parapsilosis): inactive; IC50 (K562 [23]): > 40 µM; MIC95 [24]: 250 µM (≈ 111 µg/mL); MIC95 (Pseudomonas aeruginosa [25]): > 500 µM; Activity (Nakaseomyces glabratus): inactive; IC50 (K562 [26]): > 40 µM; IC50 (HL-60 [27]): > 40 µM; MIC95 [28]: 62.5 µM (≈ 27.8 µg/mL); Activity (Candida albicans [29]): inactive; Activity (Clavispora lusitaniae): inactive; MIC95 (Enterococcus sp. [30]): > 500 µM; Activity (Lichtheimia corymbifera): inactive; Activity (Trichosporon asahii): inactive; MIC95 (Klebsiella pneumoniae [31]): > 500 µM
